Laboratory results: ChEMBL document CHEMBL5335826, “Biochemical and Structural Studies of the Carminomycin 4-O-Methyltransferase DnrK” (J Nat Prod, 2024)
Calls of active or inactive are those of the source. The calls are words filed in the database; no cut-off is given here.

Tested on: Ambystoma mexicanum
Assay: Inhibition of Ambystoma mexicanum tail regeneration at 10 uM
Assay type: functional
In short: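 Stage 42 Ambystoma mexicanum embryos were manually hatched and anesthetized with benzocaine, then given 2 mm tail amputations. They were reared at 18–19 °C in artificial pond water containing test agent in DMSO (0.1% final DMSO), with solutions changed at 3 and 5 dpa. Regeneration was imaged at 0, 3, 5 and 7 dpa, ending at 7 dpa. DMSO vehicle was the negative control and geldanamycin the positive control.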

| Structure (SMILES) | tail regeneration inhibition (active/not active) |
| --- | --- |
| COc1cccc2c1C(=O)c1c(O)c3c(c(O)c1C2=O)C[C@@](O)(C(C)=O)C[C@@H]3O[C@H]1C[C@H](N)[C@H](O)[C@H](C)O1 | inactive |
| CO[C@H]1[C@H](O[C@@H]2c3c(cc4c(c3O)C(=O)c3c(O)cccc3C4=O)C(=O)[C@@](C)(O)[C@H]2OC)O[C@@H](C)[C@H](O)[C@H]1O | inactive |
| CC(=O)[C@]1(O)Cc2c(O)c3c(c(O)c2[C@@H](O[C@H]2C[C@H](N)[C@H](O)[C@H](C)O2)C1)C(=O)c1c(O)cccc1C3=O | inactive |
| COc1cc(O)c2c(c1)C(=O)c1cc3c(c(O)c1C2=O)[C@@H](O[C@@H]1O[C@@H](C)[C@H](OC)[C@@H](O)[C@H]1OC)[C@H](OC)[C@](C)(O)C3=O | Active |
| COc1cccc2c1C(=O)c1c(cc3c(c1O)[C@@H](O[C@@H]1O[C@@H](C)[C@H](O)[C@@H](O)[C@H]1OC)[C@H](OC)[C@](C)(O)C3=O)C2=O | inactive |
